Laboratory results: PubChem BioAssay
Activity calls are given as the source filed them.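 Rule for the calls, unless noted: active = visually confirmed hit in the image check and inhibition above 20%; inconclusive = visually confirmed hit but inhibition not above 20%; inactive = no visual hit in the image check.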

How the values were obtained:
[1] = inhibitors of TNFa-induced NFkB p65 translocation, primary screen, imaging, HUVEC, MLSMR starter and 10KST1 sets (AID 438;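 active = inhibition above 20% together with a positive visual image hit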;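 note: compound added about 3h40 before a 20 min TNFalpha stimulation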;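 for inhibition: signal is the nuclear over cytoplasmic p65 intensity ratio per well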); conditions: HUVEC TNFa-induced p65 nuclear translocation; cell count: measured here: nuclei count (cytotoxicity indicator), at 2.08 µM; inhibition: at 2 µM, stronger effect = higher value, 0% TNFa-plus-vehicle, 100% no-TNFa wells
[2] = endothelial E-selectin expression blockers – imaging, HUVEC, immunofluorescence, MLSMR starter and 10KST1 sets, primary screen (AID 487); conditions: HUVEC TNFalpha-induced E-selectin immunofluorescence imaging, at 2 µM; inhibition: stronger effect = higher value; nuclei count: measured here: cell number, toxicity;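 for inhibition: signal is fraction of cell area covered by stained E-selectin grains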;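 for nuclei count: 100% = median nuclei count of all wells on the same plate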
[3] = Primary imaging screen for DUSP6 inhibitors that restore phospho-Erk in transfected HeLa cells, chemical complementation (AID 609;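 active = compounds giving at least 50% inhibition in the cell-based MKP-3 phosphatase rescue imaging test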;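 for inhibition: phospho-Erk level distribution per well compared with pooled transfected vehicle control wells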); conditions: HeLa MKP-3 transfected, phospho-Erk imaging KS statistic, at 10 µM, cells stimulated with TPA for 15 min
[4] = biological target: Dual specificity protein phosphatase 6 (Homo sapiens) (UniProt Q16828); experiment: as above; conditions: HeLa MKP-3 transfected, phospho-Erk imaging KS statistic; at 10 µM; stronger effect = higher value; cells stimulated with TPA for 15 min
Dual specificity protein phosphatase 6 (Homo sapiens), sequence (Q16828 whole entry, looked up): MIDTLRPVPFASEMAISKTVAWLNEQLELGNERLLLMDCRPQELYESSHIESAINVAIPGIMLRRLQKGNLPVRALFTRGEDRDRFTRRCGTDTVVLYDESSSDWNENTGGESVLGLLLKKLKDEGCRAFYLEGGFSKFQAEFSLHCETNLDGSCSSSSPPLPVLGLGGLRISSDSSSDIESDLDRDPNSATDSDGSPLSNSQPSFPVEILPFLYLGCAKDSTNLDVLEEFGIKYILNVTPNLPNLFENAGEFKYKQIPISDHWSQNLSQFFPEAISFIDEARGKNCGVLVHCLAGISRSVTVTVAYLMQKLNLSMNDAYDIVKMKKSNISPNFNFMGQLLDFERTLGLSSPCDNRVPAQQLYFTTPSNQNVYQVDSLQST

[5] = biological target: Voltage-gated potassium channel subunit beta-2 (Rattus norvegicus) (UniProt P62483); experiment: inhibitors of rat Kvbeta2 reductase activity – biochemical, NADPH fluorescence, primary screen (AID 622;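 active = fluorescence slope higher than the sample average by over 3 SD, cut at about -0.22 in these data, passing the limit was not always enough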;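 note: slope of raw intensity against log time taken from 70 to 1610 s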); conditions: recombinant KvBeta, 4-cyanobenzaldehyde reduction, at 10 µM, stronger effect = higher value
Voltage-gated potassium channel subunit beta-2 (Rattus norvegicus), sequence (P62483 whole entry, looked up): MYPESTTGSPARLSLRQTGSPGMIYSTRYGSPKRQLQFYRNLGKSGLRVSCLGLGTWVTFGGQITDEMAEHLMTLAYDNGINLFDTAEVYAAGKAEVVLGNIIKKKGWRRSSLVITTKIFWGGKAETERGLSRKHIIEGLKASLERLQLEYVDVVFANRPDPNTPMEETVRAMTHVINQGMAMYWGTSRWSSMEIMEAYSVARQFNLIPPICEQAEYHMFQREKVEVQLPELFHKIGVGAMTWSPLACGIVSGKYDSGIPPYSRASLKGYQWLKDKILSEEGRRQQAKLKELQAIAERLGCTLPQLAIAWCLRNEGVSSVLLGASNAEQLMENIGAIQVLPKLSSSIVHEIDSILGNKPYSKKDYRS

[6] = biological target: Voltage-gated potassium channel subunit beta-2 (Rattus norvegicus) (UniProt P62483); experiment: enhancers of rat Kvbeta2 NADPH turnover – biochemical, NADPH fluorescence, primary screen (AID 623;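 active = NADPH fluorescence slope more negative than the mean of all samples by about 3 SD, 99.7% confidence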;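 note: fluorescence intensity change per second fitted from 20 to 320 s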); conditions: Recombinant KvBeta, NADPH fluorescence decrease slope, 10 min; at 10 µM; stronger effect = lower value
[7] = biological target: Muscarinic acetylcholine receptor M4 (Homo sapiens) (UniProt P08173); experiment: M4-linked GIRK flux change, two-sided – cell-based, HEK293 M4/GIRK, thallium flux, BTC-AM, M4 allosteric agonist project, primary screen (AID 625;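 active = fluorescence slope after compound addition differing from the mean of all tested samples at 99.7% confidence, mostly higher but some lower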;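 note: thallium influx through GIRK channels coupled to M4 in HEK293 cells with BTC-AM dye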); conditions: at 10 µM, actives lie on both sides
Muscarinic acetylcholine receptor M4 (Homo sapiens), sequence (P08173 whole entry, looked up): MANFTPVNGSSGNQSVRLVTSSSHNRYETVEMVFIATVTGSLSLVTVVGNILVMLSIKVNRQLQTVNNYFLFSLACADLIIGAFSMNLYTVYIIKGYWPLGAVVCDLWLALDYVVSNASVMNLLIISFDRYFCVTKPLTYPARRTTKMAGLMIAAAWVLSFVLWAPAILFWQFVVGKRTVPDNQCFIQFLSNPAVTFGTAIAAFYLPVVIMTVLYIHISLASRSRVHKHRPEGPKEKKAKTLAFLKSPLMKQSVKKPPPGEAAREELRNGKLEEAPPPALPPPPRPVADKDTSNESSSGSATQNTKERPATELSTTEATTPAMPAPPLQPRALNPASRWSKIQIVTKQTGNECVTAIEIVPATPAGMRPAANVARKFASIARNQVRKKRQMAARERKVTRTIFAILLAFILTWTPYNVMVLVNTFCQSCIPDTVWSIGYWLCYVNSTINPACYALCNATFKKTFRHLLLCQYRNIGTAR
Summary of the method: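 Material: M4/GIRK1/GIRK2 stable HEK293 cell line. Medium: pH 7.3 thallium assay buffer. Dosing: single compound concentration, 10 µM final. Schedule: 1 h dye loading, 2 min kinetic read. Measured by: kinetic fluorescence with BTC-AM dye. Read-out: post-addition slope, 15–24 s, of baseline-normalized fluorescence. Benchmarks: carbachol and DMSO controls.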

[8] = inhibitors of larval lipid processing in zebrafish, primary screen, whole organism, PED6 fluorescence, gall bladder and intestine (AID 686;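 active = a full or partial loss of lipid-probe fluorescence in the fish gall bladder, intestine or both, judged by eye; inactive = no fluorescence loss, or compound toxic to the fish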;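 note: larvae 5 to 7 days old with five fish per well; signal comes from phospholipase A2 cleavage of quenched PED6 carried via bile; overnight exposure to compound and PED6 before scoring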); conditions: Zebrafish larvae PED6 lipid processing, fluorescence scoring; screened at 20 µM (by protocol)
Summary of the method: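 System: live zebrafish larvae aged 5-7 days, whole organism; measure: graded gall bladder and intestinal fluorescence inhibition per well; incubation: overnight exposure; reagent: ingested quenched lipid PED6 at 100 nM; signal: By-eye fluorescence microscopy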

[9] = loss of swimming-algae plug formation – whole organism, Chlamydomonas reinhardtii, WT vs cilia-less mutant, absorbance, 96-well, primary screen (AID 463189;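 active = inhibition at or above 50% relative to wild type and mutant plate controls; inactive = inhibition below 50%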;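 note: 0% = wild type cc124 cells in DMSO and 100% = ciliumless bld1 mutant cells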); conditions: Chlamydomonas reinhardtii gravitaxis, OD600 absorbance, 2 days; at 10 µM; stronger effect = higher value
[10] = measured here: cell density z-score
[11] = measured here: nuclear c-Myc green intensity z-score
[12] = measured here: nuclear pErk red intensity z-score, stronger effect = higher value

SMILES	cell count [1]	inhibition [1]	inhibition [2]	nuclei count [2] [%]	z-score [3, 10]	z-score [3, 11]	z-score [3, 12]	inhibition [4]	fluorescence slope [5]	NADPH fluorescence slope [6]	fluorescence slope [7]	outcome [8]	inhibition [9]
CC(C)NCc1c(O)c(Br)cc2oc3c(c12)CCCC3	533	9.9% (inactive)	-3.5% (inactive)	99.8	0.0675	-0.158	-0.115	-7.67% (inactive)	-0.517 (inactive)	-1.1e-05 (inactive)	0.00361 (inactive)	inactive	53.2% (active)
N#Cc1nc(COc2ccc(Br)cc2)oc1NCCN1CCOCC1	510	-5.5% (inactive)	-38.7% (inactive)	169	0.361	0.776	1.07	7.7% (inactive)	-0.432 (inactive)	-4.4e-05 (inactive)	0.00542 (inactive)	inactive	-13.6% (inactive)
CCSc1nnc(NC(NC(=O)c2ccco2)(C(F)(F)F)C(F)(F)F)s1	608	-7.3% (inactive)	-13.8% (inactive)	91.9	-1.05	-0.75	-0.312	-7.67% (inactive)	-0.483 (inactive)	-3.9e-05 (inactive)	0.00455 (inactive)	inactive	-9.53% (inactive)
CC1(C)Cc2c(c(-c3ccco3)[nH]c(=O)c2C#N)CS1	706	-0.5% (inactive)	-101% (inactive)	143	0.203	0.427	1.52	-11.5% (inactive)	-0.388 (inactive)	-9.3e-05 (inactive)	0.00494 (inactive)	inactive	3.67% (inactive)
CCn1c(SCC(=O)N2CCOCC2)nc2sc3c(c2c1=O)CCCC3	577	-9.8% (inactive)	-55% (inactive)	122	-0.0545	-0.0901	0.641	-8.59% (inactive)	-0.463 (inactive)	-0.000111 (inactive)	0.0048 (inactive)	inactive	13.7% (inactive)
COc1ccc(N2C(=O)CC(N(Cc3ccc(S(N)(=O)=O)cc3)C(C)=O)C2=O)cc1 (stereo unspecified)	550	4.1% (inactive)	19.1% (inactive)	126	0.546	-0.739	0.891	20.2% (inactive)	-0.481 (inactive)	-3.2e-05 (inactive)	0.00578 (inactive)	inactive	9.88% (inactive)
Cc1cc(=O)n(CCC(=O)O)c2ccccc12	722	-2.6% (inactive)	-33.8% (inactive)	175	1.44	-0.504	-1.75	5.95% (inactive)	-0.48 (inactive)	-8.8e-05 (inactive)	0.0062 (inactive)	inactive	-13% (inactive)
CSc1nc2sc3c(c2c2nnnn12)CCCC3	506	-14.9% (inactive)	-77.3% (inactive)	118	0.676	-0.0981	-1.25	-5.81% (inactive)	-0.455 (inactive)	-7.9e-06 (inactive)	0.00421 (inactive)	inactive	31% (inactive)
CCOc1ccc2nc(NC(NC(C)=O)(C(=O)OC)C(F)(F)F)sc2c1 (stereo unspecified)	550	1.9% (inactive)	-54.7% (inactive)	119	-0.584	0.796	1.15	-4.59% (inactive)	-0.459 (inactive)	-0.000128 (inactive)	0.00553 (inactive)	inactive	7.67% (inactive)
CC(C)C(=O)N1CCN(c2nc(-c3ccccc3)c3c(c2C#N)CC(C)(C)OC3)CC1	607	-3.4% (inactive)	-9.6% (inactive)	163	0.152	0.868	-0.257	-2.29% (inactive)	-0.366 (inactive)	-2.4e-05 (inactive)	0.00797 (inactive)	inactive	26.8% (inactive)
CCOC(=O)c1[nH]c2cc3c(cc2c1NC(=O)CN1CC(C)CC(C)C1)OCO3 (stereo unspecified)	527	1.2% (inactive)	5.3% (inactive)	167	0.5	-1.18	-0.714	9.91% (inactive)	-0.329 (inactive)	-8.9e-06 (inactive)	0.00584 (inactive)	inactive	-3.44% (inactive)
C=CCNc1nc(C)nc(OC)n1	634	-0.1% (inactive)	69.9% (active)	85.8	-3.44	2.82	1.07	14.7% (inactive)	-0.481 (inactive)	-4.7e-05 (inactive)	0.00536 (inactive)	inactive	-10.1% (inactive)
NC(=O)/C(=N\O)c1ccccc1	575	5.9% (inactive)	-43.3% (inactive)	113	-0.256	-0.324	0.104	-4.7% (inactive)	-0.461 (inactive)	-5.1e-05 (inactive)	0.00531 (inactive)	inactive	-12.8% (inactive)
CCN(CC)C(=O)COn1c(SCC(=O)N(CC)CC)nc2ccccc2c1=O	714	1% (inactive)	10.1% (inactive)	161	-0.154	-0.248	0.329	-1.12% (inactive)	-0.42 (inactive)	-4.1e-05 (inactive)	0.00498 (inactive)	inactive	-1.16% (inactive)
CCCCOc1ccccc1C(=O)NCCCCCC(=O)O	375	-2.6% (inactive)	-80.5% (inactive)	150	1.24	-0.608	1.41	-0.584% (inactive)	-0.462 (inactive)	-0.000119 (inactive)	0.00571 (inactive)	inactive	19.6% (inactive)
Cc1ccc(Oc2nc3c(c(=O)n(Cc4ccccc4F)c(=O)n3C)n2C)cc1	749	2.1% (inactive)	-74.9% (inactive)	156	0.256	-1.95	-0.363	19.8% (inactive)	-0.508 (inactive)	-3.8e-05 (inactive)	0.00827 (inactive)	inactive	11.6% (inactive)
CC(NC(=O)c1ccc(=O)oc1)c1ccccc1 (stereo unspecified)	544	4.1% (inactive)	56.8% (inactive)	167	-0.00091	1.16	1.91	13.9% (inactive)	-0.409 (inactive)	-5.3e-05 (inactive)	0.00521 (inactive)	inactive	6.14% (inactive)
Cc1cc(C)c(C#N)c(OCC(=O)c2ccccc2)n1	450	-5.3% (inactive)	-69% (inactive)	156	-0.815	1.05	0.134	-3.95% (inactive)	-0.405 (inactive)	-3.4e-05 (inactive)	0.00481 (inactive)	inactive	-6.74% (inactive)
Nc1ccc2c3c(cccc13)CC2	400	-4.5% (inactive)	-74% (inactive)	108	0.938	0.125	-0.141	9.37% (inactive)	-0.281 (inactive)	-2.2e-05 (inactive)	0.00407 (inactive)	inactive	-6.34% (inactive)
C/C(=N\O)C(=O)NCCCn1ccnc1	636	-10.8% (inactive)	26.6% (inactive)	94.5	-0.252	0.0271	0.47	-0.233% (inactive)	-0.478 (inactive)	-0.000143 (inactive)	0.00635 (inactive)	inactive	-9.7% (inactive)
N#CCSc1nc2c(c(=O)n1Cc1ccco1)C1(CCCC1)Cc1ccccc1-2	500	-2.6% (inactive)	-97.3% (inactive)	150	0.3	0.666	-0.907	13.9% (inactive)	-0.397 (inactive)	-2.2e-05 (inactive)	0.00897 (inactive)	active; weak signal in gallbladder and intestine	-7.4% (inactive)
COc1ccccc1-n1c(N)c(C(=O)NCC2CCCO2)c2nc3ccccc3nc21 (stereo unspecified)	630	-11.8% (inactive)	-49.3% (inactive)	160	1.5	-1.96	0.209	14.7% (inactive)	-0.0437 (inactive)	2e-05 (inactive)	0.00576 (inactive)	inactive	19.9% (inactive)
CCN1CCc2c(C#N)c(NCc3ccccc3)nc(N(CC)CC)c2C1	554	-13.9% (inactive)	-108% (inactive)	141	0.401	-1.69	0.375	3.49% (inactive)	-0.439 (inactive)	-0.000126 (inactive)	0.00477 (inactive)	inactive	119% (active)
CCN1CCc2c(C#N)c(N3CCCCC3)nc(N3CCOCC3)c2C1	567	-7.1% (inactive)	-95.8% (inactive)	149	0.15	-1.22	1.09	-2.09% (inactive)	-0.46 (inactive)	-7.6e-05 (inactive)	0.00491 (inactive)	inactive	20.3% (inactive)
N#Cc1cc(Oc2cccc3cccnc23)c(-n2nnc3ccccc32)cc1C#N	527	-0.1% (inactive)	-156% (inactive)	145	2.59	-0.877	-1.07	6.04% (inactive)	-0.438 (inactive)	-2.5e-05 (inactive)	0.0061 (inactive)	inactive	25.9% (inactive)
Nc1ccc2oc(-c3cc(Br)ccc3Cl)nc2c1	569	3.7% (inactive)	-26.9% (inactive)	171	0.555	-1.29	0.312	9.91% (inactive)	-0.00932 (inactive)	8.2e-06 (inactive)	0.00586 (inactive)	inactive	15.1% (inactive)
COc1ccc2c(c1)c(C(=O)CN1CCOCC1)c(C)n2C	628	0.5% (inactive)	57.3% (inactive)	85.8	-0.409	-0.95	1.79	17.8% (inactive)	-0.48 (inactive)	-5.6e-05 (inactive)	0.00679 (inactive)	active; weak signal in gallbladder and intestine	27.4% (inactive)
